Data set [1] is described as follows: Drug excretion in Sprague-Dawley rat feces treated with 20(S)-protopanaxadiol at 100 mg/kg/day, po qd for 11 days administered via gavage by liquid chromatography-electrospray ionization ion trap mass spectrometry. Type of data set: ADME, organism-based. On the set-up: route oral. The conditions noted are these: in vivo, 264 h. The method in brief: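 PPD given by gavage at 10 mg/ml in 0.5% carboxymethyl cellulose sodium, 0.5% polysorbate-80 and 99% saline; 20 rats, one per metabolic cage. Feces collected over 0–288 h (48 h after last dose), blanks taken before dosing, frozen at -20°C.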

Data set [2] deals with Hepatocyte. Put plainly: Drug level in human hepatocytes treated with 20(S)-protopanaxadiol at 50 uM after 180 mins by liquid chromatography-electrospray ionization ion trap mass spectrometry. Format: ADME, cell-based. The conditions noted are these: 3 h. The method in brief:
(§1)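 Human hepatocytes (2 million cells/ml) in Williams' E medium with substrate 50 µM, 0.5% (v/v) final MeOH, 37°C for 3 h. Negative controls were substrate at 0 h and no substrate at 3 h. Quenched with equal volume acetonitrile, in duplicate. Methanol was added, then centrifugation, dry-down and reconstitution. Analysed by C8 reversed-phase LC with formic acid/methanol–ammonium acetate gradient, ESI ion trap MSⁿ, m/z 100–800.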

Data set [3] concerns Liver microsome. Put plainly: Retention time of the compound in mixed human liver microsomes treated with 20(S)-protopanaxadiol at 50 uM after 60 mins by liquid chromatography-electrospray ionization ion trap mass spectrometry. Type of data set: ADME. Conditions: 1 h. The method in brief:
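Pooled HLM protein 1.0 mg/ml with substrate 50 µM in 100 mM potassium phosphate pH 7.4, 0.1% (v/v) final MeOH. Preincubated 3 min at 37°C, started with 2.0 mM NADPH, incubated 60 min. Stopped with equal volume ice-cold acetonitrile. Controls lacked NADPH or substrate, in duplicate. Analysed on C8 reversed-phase column, formic acid methanol/ammonium acetate gradient, ESI ion trap MSⁿ.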

Data set [4] can be described thus: Retention time of the compound treated with 20(S)-protopanaxadiol at 100 uM measured after 60 mins by liquid chromatography-electrospray ionization ion trap mass spectrometry in presence of 10 uM 3-chloroperoxybenzoic acid. Type of data set: physicochemical. Conditions: 1 h. The method in brief:
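PPD 100 µM oxidised chemically with m-CPBA 10 µM in CH₂Cl₂, stirred at room temperature for 15 and 60 min. Mixture poured into Na₂CO₃-saturated ice water and extracted three times with ether before LC/MS analysis.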

The subject of data set [5] is Liver microsome. Put plainly: Drug metabolism in mixed human liver microsomes assessed as metabolite 7-1 ((2S,3S,4S,5R,6S)-6-(2-((2S,5S)-5-((3S,5R,8R,9R,10R,12R,14R,17S)-3,12-dihydroxy-4,4,8,10,14-pentamethylhexadecahydro-1H-cyclopenta[a]phenanthren-17-yl)-5-methyltetrahydrofuran-2-yl)propan-2-yloxy)-3,4,5-trihydroxytetrahydro-2H-pyran-2-carboxylic acid) formation at 50 uM after 120 mins by liquid chromatography-electrospray ionization ion trap mass spectrometry in presence of UDPGA. Format: ADME. In a few lines:
(§2)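 Pooled human liver microsomes, 1.0 mg/ml protein, in 50 mM Tris-HCl pH 7.4 with 10 mM MgCl₂, 2 mM UDPGA and 25 µg/mL alamethicin. Preincubated 3 min at 37°C, started with substrate 50 µM (final MeOH 0.1%), run 120 min, stopped with ice-cold acetonitrile. Time-0 controls; duplicates. Analysed by LC/ESI ion-trap MSn.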

The subject of data set [6] is Hepatocyte. Put plainly: Retention time of the compound in human hepatocytes treated with 20(S)-protopanaxadiol at 50 uM after 180 mins by liquid chromatography-electrospray ionization ion trap mass spectrometry. Type of data set: ADME, cell-based. Conditions: 3 h. The method in brief: as §1
The test system of data set [7] is Liver microsome. Put plainly: Drug level in mixed human liver microsomes treated with (20S,24R)-epoxydammarane-3,12,25-triol at 50 uM after 120 mins by liquid chromatography-electrospray ionization ion trap mass spectrometry in presence of UDPGA. Format: ADME. Conditions: 2 h. The method in brief: (§3)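 Pooled HLM protein 1.0 mg/ml in 50 mM Tris-HCl pH 7.4 with 10 mM MgCl₂, 2 mM UDPGA and 25 µg/mL alamethicin. Preincubated 3 min at 37°C, then started with substrate (50 µM). Run 120 min, stopped with equal volume ice-cold acetonitrile. 0 min incubations served as controls, in duplicate. Processed and analysed by LC/ESI ion trap MSⁿ.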

Data set [8] deals with Liver microsome. Put plainly: Drug metabolism in mixed human liver microsomes assessed as metabolite 7-2 ((2S,3S,4S,5R,6S)-6-(2-((2R,5S)-5-((3S,5R,8R,9R,10R,12R,14R,17S)-3,12-dihydroxy-4,4,8,10,14-pentamethylhexadecahydro-1H-cyclopenta[a]phenanthren-17-yl)-5-methyltetrahydrofuran-2-yl)propan-2-yloxy)-3,4,5-trihydroxytetrahydro-2H-pyran-2-carboxylic acid) formation at 50 uM after 120 mins by liquid chromatography-electrospray ionization ion trap mass spectrometry in presence of UDPGA. Format: ADME. The method in brief: as §2

Data set [9] deals with Liver microsome. Put plainly: Drug level in mixed human liver microsomes treated with (20S,24S)-epoxydammarane-3,12,25-triol at 50 uM after 120 mins by liquid chromatography-electrospray ionization ion trap mass spectrometry in presence of UDPGA. The conditions noted are these: 2 h. Format: ADME. In a few lines: as §3

SMILES strings stand for the structures.

Regarding `CC(C)(O)[C@H]1CC[C@@](C)([C@H]2CC[C@]3(C)[C@@H]2[C@H](O)C[C@@H]2[C@@]4(C)CCC(=O)C(C)(C)[C@@H]4CC[C@]23C)O1`, in [1], the Drug excretion result is listed as “metabolite_detected”. The Drug metabolism entry in [2] is “metabolite_detected”. In [3], this molecule gave a Retention_time of 19.7 min.

As to `CC(C)(O)[C@@H]1CC[C@@](C)([C@H]2CC[C@]3(C)[C@@H]2[C@H](O)C[C@@H]2[C@@]4(C)CC[C@H](O)C(C)(C)[C@@H]4CC[C@]23C)O1`, the Drug excretion result in [1] is reported as “metabolite_detected”. The Retention_time in data set [4] and in data set [3] was 19.2 min throughout. For the same molecule, the Drug metabolism entry in data set [2] and in [5] was “metabolite_detected” in each case.

Regarding `CC(C)(O)[C@@H](O)CC[C@](C)(O)[C@H]1CC[C@]2(C)[C@@H]1[C@H](O)C[C@@H]1[C@@]3(C)CC[C@H](O)C(C)(C)[C@@H]3CC[C@]12C`, the Retention_time in data set [6] came out at 13.2 min.

Regarding `CC(C)(O)[C@H](O)CC[C@](C)(O)[C@H]1CC[C@]2(C)[C@@H]1[C@H](O)C[C@@H]1[C@@]3(C)CC[C@H](O)C(C)(C)[C@@H]3CC[C@]12C`, in data set [6], the Retention_time is listed as 15.8 min.

For the molecule `CC(C)(O[C@@H]1O[C@H](C(=O)O)[C@@H](O)[C@H](O)[C@H]1O)[C@H]1CC[C@@](C)([C@H]2CC[C@]3(C)[C@@H]2[C@H](O)C[C@@H]2[C@@]4(C)CC[C@H](O)C(C)(C)[C@@H]4CC[C@]23C)O1`, in data set [7], the Drug metabolism entry is recorded as “metabolite_detected”. This molecule gave a Retention_time in [6] of 16.9 min.

`CC1(C)O[C@H]1CC[C@](C)(O)[C@H]1CC[C@]2(C)[C@@H]1[C@H](O)C[C@@H]1[C@@]3(C)CC[C@H](O)C(C)(C)[C@@H]3CC[C@]12C`: the Drug excretion entry in data set [1] is given as “metabolite_detected”. For the same molecule, the Retention_time in data set [4] and in data set [3] was 18.7 min each time. The Drug metabolism entry in data set [2] is “metabolite_detected”.

Consider `CC(C)(O)[C@H]1CC[C@@](C)([C@H]2CC[C@]3(C)[C@@H]2[C@H](O)C[C@@H]2[C@@]4(C)CC[C@H](O)C(C)(C)[C@@H]4CC[C@]23C)O1`, for which the Drug metabolism result in [8] and in [2] was “metabolite_detected” in each case. In data set [1], the Drug excretion entry is reported as “metabolite_detected”. Besides, the Retention_time in data set [4] and in [3] was 19.8 min each time.

As for `CC(C)(O[C@@H]1O[C@H](C(=O)O)[C@@H](O)[C@H](O)[C@H]1O)[C@@H]1CC[C@@](C)([C@H]2CC[C@]3(C)[C@@H]2[C@H](O)C[C@@H]2[C@@]4(C)CC[C@H](O)C(C)(C)[C@@H]4CC[C@]23C)O1`, the Drug metabolism entry in data set [9] is on record as “metabolite_detected”. In data set [6], this molecule displayed a Retention_time of 16 min.

On to `CC(C)(O)[C@@H]1CC[C@@](C)([C@H]2CC[C@]3(C)[C@@H]2[C@H](O)C[C@@H]2[C@@]4(C)CCC(=O)C(C)(C)[C@@H]4CC[C@]23C)O1`, for which, in data set [1], the Drug excretion entry is on record as “metabolite_detected”. Further, the Drug metabolism result in data set [2] is listed as “metabolite_detected”. This molecule came in with a Retention_time in data set [3] of 19.1 min.
